According to ChEMBL document CHEMBL1155655 (2000):
Values after ≈ are worked out from the molar mass of the structure shown. Active and inactive are the calls of the source. The rule behind the calls is not given here.

How the values were obtained:
[1] = Toxicity in brine shrimp; type: organism-based; conditions: artemia, in vivo
[2] = test system: KB; test: Cytotoxicity against human KB cells; type: functional, cell-based
[3] = test system: A549; test: Cytotoxicity against human A549 cells; type: functional, cell-based
[4] = test system: SK-MEL-30; test: Cytotoxicity against human SK-MEL-30 cells; type: functional, cell-based
[5] = test system: MCF7; test: Cytotoxicity against human MCF7 cells; type: functional, cell-based
[6] = test system: Leishmania donovani; test: Antileishmanial activity against extracellular Leishmania donovani LV9 infected in C57BL/10ScSn mouse bone marrow-derived macrophages; type: functional; conditions: LV9, read-out: ED50
[7] = test system: Leishmania infantum; test: Antileishmanial activity against promastigotes of Leishmania infantum D.SCH infected in C57BL/10ScSn mouse bone marrow-derived macrophages; type: functional, organism-based
Summary of the method: (§1)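 Promastigotes of L. donovani LV9, L. infantum D.SCH (isolated 1995 from an infant visceral leishmaniasis case), L. enriettii and L. major LV39, grown at 25 °C, 5% CO2, humidified, and passaged every 3-4 days. Stocks were kept by animal passage (not L. infantum) and cryopreserved in liquid nitrogen.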

[8] = test system: Leishmania enriettii; test: Antileishmanial activity against promastigotes of Leishmania enriettii infected in C57BL/10ScSn mouse bone marrow-derived macrophages; type: functional; conditions: read-out: ED50
[9] = test system: Leishmania major; test: Antileishmanial activity against promastigotes of Leishmania major LV39 infected in C57BL/10ScSn mouse bone marrow-derived macrophages; type: functional, organism-based
Summary of the method: as §1

[10] = test system: Leishmania donovani; test: Antileishmanial activity against intracellular Leishmania donovani LV9 infected in C57BL/10ScSn mouse bone marrow-derived macrophages; type: functional; conditions: LV9, read-out: ED50
[11] = Cytotoxicity against C57BL/10ScSn mouse bone marrow-derived macrophages; type: cell-based, Macrophage

## C/C=C\C(=O)O[C@@H]1[C@@H](O)[C@H]2O[C@@H]3C=C(C)C(=O)C[C@]3(C)[C@]1(C)[C@]21CO1 [TRICHOTHECINOL A]
[1]
  LC50: 0.52 µg/mL (≈ 1.49 µM)
[2]; kb
  EC50: 0.014 µg/mL (≈ 0.0402 µM)
[3]; a549
  EC50: 0.021 µg/mL (≈ 0.0603 µM)
[4]; sk-mel-30
  EC50: 0.013 µg/mL (≈ 0.0373 µM)
[5]; mcf7
  EC50: 0.014 µg/mL (≈ 0.0402 µM)

## C/C=C\C(=O)O[C@@H]1[C@@H](O)[C@H]2O[C@@H]3C=C(C)CC[C@]3(C)[C@]1(C)[C@]21CO1 [8-DIHYDROTRICHOTHECINOL A]
[2]; kb
  EC50: 0.1 µg/mL (≈ 0.299 µM)
[3]; a549
  EC50: 0.11 µg/mL (≈ 0.329 µM)
[4]; sk-mel-30
  EC50: 0.11 µg/mL (≈ 0.329 µM)
[5]; mcf7
  EC50: 0.11 µg/mL (≈ 0.329 µM)

## CC1=C[C@]23O[C@@H]4C[C@@H](O)[C@](C)([C@@]2(C)CC1=O)[C@]4(CO)O3 [LOUKACINOL A]
[2]; Homo sapiens, KB
  EC50: 13.9 µg/mL (≈ 49.6 µM)
[3]; Homo sapiens, A549
  EC50: 21.4 µg/mL (≈ 76.3 µM)
[4]; Homo sapiens, SK-MEL-30
  EC50: 16.4 µg/mL (≈ 58.5 µM)
[5]; Homo sapiens, MCF7
  EC50: 15.8 µg/mL (≈ 56.4 µM)

## C/C=C\C(=O)O[C@@H]1C[C@H]2O[C@@H]3C=C(C)C(=O)C[C@]3(C)[C@]1(C)[C@]21CO1 [TRICHOTHECIN]
[1]
  LC50: 2.2 µg/mL (≈ 6.62 µM)
[2]; kb
  EC50: 35 µg/mL (≈ 105 µM)
[3]; a549
  EC50: 16 µg/mL (≈ 48.1 µM)
[4]; sk-mel-30
  EC50: 14 µg/mL (≈ 42.1 µM)
[5]; mcf7
  EC50: 19 µg/mL (≈ 57.2 µM)

## CC1=C[C@]23O[C@@H]4CC[C@](C)([C@@]2(C)CC1=O)[C@]4(CO)O3 [LOUKACINOL B]
[2]; Homo sapiens, KB
  EC50: 11.8 µg/mL (≈ 44.6 µM)
[3]; Homo sapiens, A549
  EC50: 15.2 µg/mL (≈ 57.5 µM)
[4]; Homo sapiens, SK-MEL-30
  EC50: 13.6 µg/mL (≈ 51.5 µM)
[5]; Homo sapiens, MCF7
  EC50: 13.3 µg/mL (≈ 50.3 µM)

## CC1=C[C@H]2O[C@@H]3C[C@@H](O)[C@](C)([C@@]2(C)CC1=O)[C@]31CO1 [TRICHOTHECOLONE]
[2]; kb
  EC50: 10.6 µg/mL (≈ 40.1 µM)
[3]; a549
  EC50: 7.1 µg/mL (≈ 26.9 µM)
[4]; sk-mel-30
  EC50: 8.6 µg/mL (≈ 32.5 µM)
[5]; mcf7
  EC50: 10.6 µg/mL (≈ 40.1 µM)

## C=C[C@]1(C)CC[C@]2(C)[C@@H](C1)C(=O)[C@@H](O)[C@@H]1[C@]3(C)CCC[C@@]12OC3=O
[6]
  EC50: 10.3 µg/mL (≈ 31 µM)
[7]
  Activity: inactive
[8]
  EC50: > 50 µg/mL
[9]
  Activity: inactive
[10]
  EC50: 37.2 µg/mL (≈ 112 µM)
[11]
  CC50: 19.5 µg/mL (≈ 58.7 µM)

## CC(=O)OC[C@]12O[C@]34C=C(C)C(=O)C[C@]3(C)[C@@]1(C)[C@H](O)C[C@H]2O4 [13-ACETOXYLOUKACINOL A]
[2]; Homo sapiens, KB
  EC50: 13.6 µg/mL (≈ 42.2 µM)
[3]; Homo sapiens, A549
  EC50: 26.6 µg/mL (≈ 82.5 µM)
[4]; Homo sapiens, SK-MEL-30
  EC50: 18 µg/mL (≈ 55.8 µM)
[5]; Homo sapiens, MCF7
  EC50: 15.9 µg/mL (≈ 49.3 µM)
